Screening data (PubChem BioAssay)
The entries come from a sample that favours hits as a whole.
Insulin prom act – activators of insulin promoter-driven GFP, primary screen, imaging, TRM-6 cells, eGFP reporter, cell count; activation, % at 2 µM; plate-scaled: unstimulated 0, stimulated control 100; 130,000 tested, 0.81% active; AID 1296, 2008;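 active = activation at 2 µM above a set limit, confirmed on inspection of the cell images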;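 note: share of cells whose green reporter signal exceeds an intensity cutoff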
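Test system: human fetal islet-derived TRM-6 cells with tamoxifen-inducible insulin promoter–eGFP reporter; schedule: overnight tamoxifen, then two-day compound incubation at 37 °C; measured by: high-content imaging of fixed cells with Hoechst nuclear stain; evaluation: percent cells above green-intensity threshold, converted to percent activation versus plate controls; control set: stimulated and unstimulated wells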
The depositor's hits bear a star; [ ] = dose if it differs, or a comment.

SMILES	Insulin prom act
CCCn1c(SCC(=O)Nc2nc(C)cs2)nnc1-c1cccnc1	-75
CCNc1nc(N)nc(-c2cc(Cl)ccc2O)n1	-62
O=C(CSc1ncnc2ccccc12)N1CCN(c2ccccc2)CC1	0
Cc1cc2cc3c(cc2nc1SCC(=O)Nc1ccccc1)CCC3	7
Cc1[nH]c2ccccc2c1CCN(Cc1cccnc1)C(=S)Nc1ccc(F)cc1	0
Cc1cc(NC(=O)c2ccc(S(=O)(=O)N(C)C)cc2)no1	8
CC(C)C1N=C2c3ccccc3N=C(SCc3cc(=O)n4ccccc4n3)N2C1=O (stereo not given)	-8
COc1ccc(/C=N/NC(=O)c2ccncc2)cc1Cn1nc([N+](=O)[O-])c(Br)c1C	394*
CC(=O)Nc1nc2ccccc2n1CCN1CCOCC1	3
O=C(Cn1nc(C(F)(F)F)c2c1CCC2)Nc1ccccc1C(F)(F)F	600*
COc1cc2c(cc1NC(=O)CCCN1C(=O)CCC1=O)oc1ccccc12	506*
Nn1c(SCC(=O)N2CCOCC2)nnc1-c1ccco1	-3
O=C1Nc2ccccc2/C1=C\c1cccn1-c1ccc(OC(F)(F)F)cc1	-3
CC(C)(C)c1ccc(OCC(=O)NCCN2CCCC2)cc1	114
C/C(CC(=O)Nc1cc(C)ccn1)=N\NC(=O)c1ccc(C)cc1	-2
COC(=O)CCN(C(=O)c1cc([N+](=O)[O-])cc([N+](=O)[O-])c1)c1ccccn1	0
COc1ccc(N=C2CCCN2CC(N)=O)cc1	6
COc1ccc(NC(=O)c2cccc(S(=O)(=O)N3CCc4ccccc43)c2)cn1	-6
CC(C)(C)OC(=O)N[C@@H](Cc1ccccc1)c1nnc(SCC(=O)c2ccc(Cl)cc2)o1	507*
CCCCCC(=O)N1CCCC(c2nc(-c3ccc(OC)cc3)no2)C1 (stereo not given)	77*
CCCCN(CC(=O)NCc1ccc(Cl)cc1)S(=O)(=O)c1ccc2c(c1)OCCO2	8
C#C[C@]1(O)CC[C@H]2[C@@H]3CCc4cc(OC)ccc4[C@H]3CC[C@@]21C	-5
CCOC(=O)c1c(NC(=S)Nc2ccc(Cl)cc2)sc2c1CCN(C)C2	163
O=C(c1ccccc1C(=O)N1CCN(c2ccccc2F)CC1)N1CCN(c2ccccc2F)CC1	0
CCSc1nnc(-c2cc(Br)ccc2N=Cc2c(C)[nH]n(-c3ccccc3)c2=O)c(=O)[nH]1	356*
SMILES	Insulin prom act
CC(C)OP(=O)(c1ccc(N(C)C)cc1)C(O)c1ccncc1 (stereo not given)	-8
Cc1ccc(C2C3CSCC=C3C(C#N)=C(N)C2(C#N)C#N)cc1 (stereo not given)	-4
Cc1ccccc1C1CC(=O)NC2=C1C(=O)CCC2 (stereo not given)	-9
O=C1CN(c2ccccc2F)C(=O)CN1c1ccccc1F	412*
CCOC(=O)CCCNC(=O)COC(=O)c1cc(C)cc(C)c1	-7
C=CCn1c(SCC(=O)NCc2ccc3c(c2)OCO3)nnc1-c1cccnc1	-76
O=[N+]([O-])c1cccc(-n2nnnc2CN2CCCCCC2)c1	0
CCCC(=O)NCn1nnc(-c2ccc(Cl)cc2)n1	488*[fluoresces]
COC(=O)N/N=C\C=C\c1ccc2c(c1)OCO2	100
CCOc1ccccc1NC1=C(Cl)C(=O)N(c2ccc(OC)cc2)C1=O	3
Cn1ncc(Cl)c1C(=O)Nc1sc2c(c1C(N)=O)CCC2	-14
O=C(O)CCc1nc2cc3ccccc3cc2[nH]1	8
COc1cc(C(=O)NCc2nnc(SCC(=O)Nc3nccs3)o2)cc(OC)c1OC	144
COCCOc1nc2ccccc2nc1C	4
CCCNc1c(F)c(F)c2c(C)c3ccccc3nc2c1F	160*
CC(/C=C/c1ccccc1)=N\NC(=O)CNC(=O)c1ccccc1Cl	-9
O=c1[nH]c(CN2CCN(Cc3ccc4c(c3)OCO4)CC2)nc2ccccc12	3
O=C(O)c1ccc(COc2ccc(Cl)cc2)o1	8
COc1ccc(-c2cnc(SCC(=O)Nc3ccc4c(c3)OCO4)n2Cc2ccco2)cc1	-6
CCOC(=O)c1cc2sc(C)cc2n1CC(=O)NCc1ccc(F)cc1	-82
CC(=NCCCN(C)C)C1=C(O)c2ccccc2C1=O	-6
N#CC(C#N)=C1C=C2C=C(N3CCCCC3)CCC2CC1 (stereo not given)	212*
CC1CCc2c(nc3ncnn3c2NCCN(C)C)C1 (stereo not given)	0
Cc1ccc(-c2nn(-c3cc(Cl)ccc3[N+](=O)[O-])c(=O)c3ccccc23)cc1	2
COc1ccc(CC(NC(C)=O)C(=O)NC2CCN(c3c(Cc4ccccc4)c(C)nc4ncnn34)CC2)cc1OC (stereo not given)	6
SMILES	Insulin prom act
O/N=C/c1cc(Cl)ccc1OCc1ccccc1Cl	0
Cc1cc2cc(CNC(=O)c3cccc([N+](=O)[O-])c3)ccc2[nH]1	-2
CCOc1ccccc1C(=O)Nc1cnn(Cc2ccc(F)cc2)c1	7
Cc1ccccc1CN1C(=O)CSc2ccc(C(=O)N3CCOCC3)cc21	8
COC(=O)c1ccc(-c2nc3ccccc3[nH]2)cc1	-64
CCOC(=O)/C(C#N)=C\c1c(OCC)n(CC)c2ccccc12	-3
O=C1c2ccccc2NC(c2ccccn2)N1c1ccccc1F (stereo not given)	-3
Cc1cc(NC(=O)Cn2c(=O)n(CCCCC(=O)NC3CCN(Cc4ccccc4)CC3)c(=O)c3ccccc32)n[nH]1	-7
